Assay results as given in the RNAGym collection of RNA variant scans (doi:10.1101/gad.245936.114).
Fewer inactive variants are shown than the library holds.

B1: tRNA (parent)
chain: CUCUCGGUAGCCAAGUUGGUUUAAGGCGCAAGACUUUAAUUUAUCACUACGAAAUCUUGAGAUCGGGCGUUCGACUCGCCCCCGGGAGAUUUUUUCCUCGAGCAA

Variants of: B1
Test: nonsense suppression (GFP-seq) (ratio to wild type); higher = more function; SUP4oc tRNA, yeast GFP reporter sort-seq
In short: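 Yeast carrying genome-integrated SUP4oc tRNA variants from a library with ~3% random mutations were grown in raffinose/galactose medium with 80 mg/L adenine. Each strain also carried a galactose-driven GFP ochre reporter and RFP. Cells were sorted into GFP/RFP bins, and each bin was Illumina-sequenced (phred ≥30). Nonsense suppression (GFPSEQ) is the bin median GFP/RFP, weighted by each variant's estimated cell share per bin, relative to wild-type SUP4oc; variants needed ≥100 reads and ≥30 cells.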

| Variant | nonsense suppression |
| --- | --- |
| CUCUCGGUAGCCCAGUUGGUUUAAGGCGCAAGACUUUAAUUUAUCACUACGAAACCUUGAGAUCGGGCGUUCGACUCGCCCCCGGGAGAUUUUUUCCUCGAGCAA [A13C U55C] | 0.827 |
| CUCUCGGUAGCCAAGUUGGUUUAAGGCGCAAGACUUUAAUUUAUCACUACGAACUCUUGAGAUCGGGCGUUCGGCUCGCCCCCGGGAGAUUUUUUCCUCGAGCAA [A54C A74G] | 0.0575 |
| CUCUCGGUCGCCAAGUUGGUUUAAGGCGCAAGACUUUAAUUUAUCACUACGAAAUCUUGAGAUCGGGCGUUCGACUCGCCCCCGGGGGAUUUUUUCCUCGAGCAA [A9C A87G] | 0.649 |
| CUCUCGGUAGCCAAGUUGGUUUAAGGCCCAAGACUUUAAUUUAUCACUACGAAAUCUUGUGAUCGGGCGCUCGACUCGCCCCCGGGAGAUUUUUUCCUCGAGCAA [G28C A60U U70C] | ≤ 0.026 |
| CUCUCGGGAGCCAAGUUGGUUUAAGGCGGAAGACUUUAAUUUAUCACUACGAAAUCUUGAGAUCGGGCGUUCGACUCGCCCCCAGGAGAUUUUUUCCUCGAGCAA [U8G C29G G84A] | ≤ 0.026 |
| CUCUCGUUAGCCAAGUUGGUAUAAGGCGCAAGACUUUAAUUUAUCACUACGAAAUCUUGAGAUCGGGCGUUCGACUCAACCCCGGGAGAUUUUUUCCUCGAGCAA [G7U U21A G78A C79A] | ≤ 0.026 |
| CUCUCGAUAGCCAAGUUGGUUUAAGGCGCAAGAUUUUAAUUUAUCACUACGAAAUCUUGAGAUCGGGCGUUCGACUCGCCCCCGGGAGAUUUUUUCCUCGAGCAA [G7A C34U] | ≤ 0.026 |
| CUCUCGGUAGCCAAGUUGGUUUAAGGCGCGAGACUUUAAUUUAUCACUACGAACUCUUGAGAUCGGGCGUUCGACUCGCCCCCGGGAGAUUUUUUCCUCGAGCAA [A30G A54C] | 0.077 |
| CUCUCGGUAGCCAAGUUGGUUUAAGGCACAAGUCUUUAAUUUAUCACUACGAAAUCUUGAGAUCGGGCGUUCGACUCGCCCCCGGGAGAUUUUUUCCUCGAGCAA [G28A A33U] | 0.0279 |
| CUCCCGGUAGCCAAGUUGGUUUAAGGCGCAAGACUUUAAUUUAUCACUACGAAAUCGUGAGAUCGGGCGUUCGACUCGCCCCCGGGAGAUUUUUUCCUCGAGCAA [U4C U57G] | 0.0337 |
| CUCUGGGUACCCAAGUUGGUUUAAGGCGCAAGACUUUAAUUUAUCACUACGAAAUCCUGAGAUCGGGCGUUCGACUCGCCCCCGGGAGAUUUUUUCCUCGAGCAA [C5G G10C U57C] | ≤ 0.026 |
| CUCUCGGUAGCCAAGUUGGUUUAAGGCGCAAGACCUUAAUUUAUCACUACGAAAUCUUGAAAUCGGGCGUUCGACUCGCCCCCGGGAGAUUUUUUCCUCGAGCAA [U35C G61A] | 0.0378 |
| CUCUCGGUAGCGAAGUCGGUGUAAGGCGCAAGACUUUAAUUUAUCACUACGAAAUCUUGAGAUCGGGCGUUCGACUCGCCCCCGGGAGAUUUUUUCCUCGAGCAA [C12G U17C U21G] | ≤ 0.026 |
| CCCUCGGUAGCCAAGUAGGUUUAAGGCGCAAGACUUUAAUUUAUCACUACGAAAUCUUGAGAUCGGGCGUUCGACUCGCCCCCGGGAGAUUUUUUCCUCGAGCAA [U2C U17A] | 0.0435 |
| CUCUCGGUAGCCAAGGUGGUUUAAGGCGCAAGACUUUAAUUUAUCACUACGAAAUCAUGAGAUUGUGCAUUCGACUCGCCCCCGGGAGAUUUUUUCCUCGAGCAA [U16G U57A C64U G66U G69A] | ≤ 0.026 |
| CUCUCGGUAGCCAAGUUGGUUUAAGGUGCAAGACUUUAAUUUAUCACUACGAAAUCUUGAGAUCGGGCGUUCGACUAGCCCCCGGGAGAUUUUUUCCUCGAGCAA [C27U C77A] | ≤ 0.026 |
| CUCUCGGUAGCCAAGAUGGUUUAAGGCGCAAGAGUUUAAUUUAUCACUACGAAAUCUUGAGACCGGGCGUUCGACUGGCCCCCGGCAGAUUUUUUCCUCGAGCAA [U16A C34G U63C C77G G86C] | ≤ 0.026 |
| CUCUCGGUAGCCAAGUUGGUUUAAGGCGCAAGACUUUAAUUUAUCACUACGAAAUCUUGACAUCGGGUGUUCGACUCGCCCCCGGGAGAUUUUUUCCUCGAGCAA [G61C C68U] | 0.633 |
| CUUUCGGUAGCCUAGUUGGUUUAAGGCGCAAGACUUUAAUUUAUCACUACGAAAUCUUGAGAUCGGGCGUUCGACUCGCCCCCGGGAGAUUUUUUCCUCGAGCAA [C3U A13U] | 0.194 |
| CUCUCGGUAUCCAAGUUGGUUUAAGGCGCAAGAGUUUAAUUUAUCACUACGAAAUCUUGAGAACGGGCGUUCGACUCGCCUCCGGGAGAUUUUUUCCUCGAGCAA [G10U C34G U63A C81U] | ≤ 0.026 |
| CUCCCGGUAGCCUAGUUGGUUUAAGGCGCAAGACUUUAAUUUAUCACUACGAAAUCUUGAGAUCGGGCGUUCGACUCGCCCCCGGGAGAUUUUUUCCUCGAGCAA [U4C A13U] | 1.12 |
| CUCUCGGUAGCCAAGUUGGUGUAAGGCGCAAGACUUUAAUUUAUCACUACGAAAUCUUGAGAUCGGGCGUUCUACUCGCCCCCGGGAGAUUUUUUCCUCGAGCAA [U21G G73U] | 0.026 |
| CUCGCGGUAGCCAAGUUGGGUAAAGGCGCAAGACUUUAAUUUAUCACUACGAAAUCUUGAGAUCGGGCGUUCGACUCGCCCCCGGGAGAUUUUUUCCUCGAGCAA [U4G U20G U22A] | 0.21 |
| CUCUCGGUAGCCAAGUCGGGUUAAGGCGCAAGACUUUAAUUUAUCACUACGAAAUCUUGAGAUCGGGCGUUCGACUCGCCCCCGGGAGAUUUUUUCCUCGAGCAA [U17C U20G] | 1.25 |
| CUCUCGGUAGCCAAGUUGGUUUAAGGCGCAAGGCUUUAAUUUAUCACUACGAAAUCUUGAGAUCGGGCGUUCGACUCGCCCCCGGGAGAUUUUUUCCUCGAGCAA [A33G] | 0.346 |
| UUCUCGGUAGCUAAGUUGGUUUAAGGCGCAAGACUUUAAUUUAUCACUACGAAAUCUUGAGAUCGGGCGUUCGACUCGCCCCCGGGAGAUUUUUUCCUCGAGCAA [C1U C12U] | ≤ 0.026 |
| CUCCCGGUAGCCAAGUUGGUUUAAGGCGCAAGAGUUUAAUUUAUCACUACGAAAUCUUGAGAUCGGGCGUUCGACUCGCCCCCGGGAGAUUUUUUCCUCGAGCAA [U4C C34G] | 0.0649 |
